Measurements from ChEMBL document CHEMBL2401717, “Synthesis and bioactive evaluation of novel hybrids of metronidazole and berberine as new type of antimicrobial agents and their transportation behavior by human serum albumin” (Bioorg Med Chem, 2013).
Values after ≈ are worked out from the molar mass of the structure shown.

Tests used:
Format in all cases: functional
Proteus vulgaris = experiment: Antibacterial activity against Proteus vulgaris after 24 hrs by twofold broth dilution method
Procedure, shortened: (§1)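 MIC by NCCLS-recommended twofold broth microdilution, run in triplicate. Strains: B. subtilis ATCC6633, E. coli DH52, M. luteus ATCC4698, P. vulgaris ATCC6896, S. dysenteriae, S. aureus ATCC25923, MRSA N315, C. albicans ATCC76615, C. mycoderma. References were chloromycin, norfloxacin and berberine for bacteria, and fluconazole for fungi.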

Escherichia coli = experiment: Antibacterial activity against Escherichia coli DH52 after 24 hrs by twofold broth dilution method; settings: DH52, 24 h; procedure, shortened: as §1
Pseudomonas aeruginosa = experiment: Antibacterial activity against Pseudomonas aeruginosa after 24 hrs by twofold broth dilution method
Procedure, shortened: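 Twofold broth dilution in 96-well microplates following NCCLS guidance; MIC read as the endpoint; tests run in triplicate.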

Staphylococcus aureus [1] = experiment: Antibacterial activity against Staphylococcus aureus ATCC 25923 after 24 hrs by twofold broth dilution method; settings: ATCC 25923, 24 h; procedure, shortened: as §1
Staphylococcus aureus [2] = experiment: Antibacterial activity against methicillin-resistant Staphylococcus aureus N315 after 24 hrs by twofold broth dilution method; settings: N315, 24 h; procedure, shortened: as §1
Candida = experiment: Antifungal activity against Candida mycoderma after 24 hrs by twofold broth dilution method; procedure, shortened: as §1
Micrococcus luteus = experiment: Antibacterial activity against Micrococcus luteus ATCC 4698 after 24 hrs by twofold broth dilution method; settings: ATCC 4698, 24 h; procedure, shortened: as §1
Shigella dysenteriae = experiment: Antibacterial activity against Shigella dysenteriae after 24 hrs by twofold broth dilution method; procedure, shortened: as §1
Candida albicans = experiment: Antifungal activity against Candida albicans after 24 hrs by twofold broth dilution method; procedure, shortened: as §1
Bacillus subtilis = experiment: Antibacterial activity against Bacillus subtilis after 24 hrs by twofold broth dilution method; procedure, shortened: as §1

| Compound | MIC (Proteus vulgaris) [µg/mL] | MIC (Escherichia coli) [µg/mL] | MIC (Pseudomonas aeruginosa) [µg/mL] | MIC (Staphylococcus aureus [1]) [µg/mL] | MIC (Staphylococcus aureus [2]) [µg/mL] | MIC (Candida) [µg/mL] | MIC (Micrococcus luteus) [µg/mL] | MIC (Shigella dysenteriae) [µg/mL] | MIC (Candida albicans) [µg/mL] | MIC (Bacillus subtilis) [µg/mL] |
| --- | --- | --- | --- | --- | --- | --- | --- | --- | --- | --- |
| O=[N+]([O-])c1cncn1CCN(CCBr)Cc1ccc(Cl)c(Cl)c1 | 32 (≈ 75.8 µM) | 16 (≈ 37.9 µM) | 16 (≈ 37.9 µM) | 32 (≈ 75.8 µM) | 32 (≈ 75.8 µM) | 128 (≈ 303 µM) | 128 (≈ 303 µM) | 8 (≈ 19 µM) | 16 (≈ 37.9 µM) | 32 (≈ 75.8 µM) |
| O=[N+]([O-])c1cncn1CCN(CCBr)Cc1ccccc1Cl | 16 (≈ 41.3 µM) | 8 (≈ 20.6 µM) | 16 (≈ 41.3 µM) | 8 (≈ 20.6 µM) | 16 (≈ 41.3 µM) | 32 (≈ 82.5 µM) | 64 (≈ 165 µM) | 16 (≈ 41.3 µM) | 8 (≈ 20.6 µM) | 8 (≈ 20.6 µM) |
| O=[N+]([O-])c1cncn1CCN(CCBr)Cc1cccc(Cl)c1 | 256 (≈ 660 µM) | 64 (≈ 165 µM) | 32 (≈ 82.5 µM) | 16 (≈ 41.3 µM) | 64 (≈ 165 µM) | 64 (≈ 165 µM) | 64 (≈ 165 µM) | 256 (≈ 660 µM) | 64 (≈ 165 µM) | 64 (≈ 165 µM) |
| O=[N+]([O-])c1cncn1CCN(CCBr)Cc1ccc(Cl)cc1 | 256 (≈ 660 µM) | 128 (≈ 330 µM) | 64 (≈ 165 µM) | 64 (≈ 165 µM) | 128 (≈ 330 µM) | 128 (≈ 330 µM) | 128 (≈ 330 µM) | 256 (≈ 660 µM) | 64 (≈ 165 µM) | 64 (≈ 165 µM) |
| Cc1ncc([N+](=O)[O-])n1CCN(CCBr)Cc1ccc(F)cc1F | 128 (≈ 317 µM) | 32 (≈ 79.4 µM) | 64 (≈ 159 µM) | 64 (≈ 159 µM) | 16 (≈ 39.7 µM) | 128 (≈ 317 µM) | 128 (≈ 317 µM) | 32 (≈ 79.4 µM) | 128 (≈ 317 µM) | 256 (≈ 635 µM) |
| O=[N+]([O-])c1cn(CCN(CCBr)Cc2ccc(F)cc2F)cn1 | 32 (≈ 82.2 µM) | 32 (≈ 82.2 µM) | 16 (≈ 41.1 µM) | 32 (≈ 82.2 µM) | 64 (≈ 164 µM) | 8 (≈ 20.6 µM) | 16 (≈ 41.1 µM) | 16 (≈ 41.1 µM) | 32 (≈ 82.2 µM) | 64 (≈ 164 µM) |
| O=[N+]([O-])c1cn(CCN(CCBr)Cc2ccc(Cl)c(Cl)c2)cn1 | 64 (≈ 152 µM) | 32 (≈ 75.8 µM) | 32 (≈ 75.8 µM) | 32 (≈ 75.8 µM) | 64 (≈ 152 µM) | 64 (≈ 152 µM) | 64 (≈ 152 µM) | 16 (≈ 37.9 µM) | 32 (≈ 75.8 µM) | 32 (≈ 75.8 µM) |
| O=[N+]([O-])c1cn(CCN(CCBr)Cc2ccccc2Cl)cn1 | 64 (≈ 165 µM) | 32 (≈ 82.5 µM) | 32 (≈ 82.5 µM) | 16 (≈ 41.3 µM) | 64 (≈ 165 µM) | 128 (≈ 330 µM) | 64 (≈ 165 µM) | 32 (≈ 82.5 µM) | 16 (≈ 41.3 µM) | 32 (≈ 82.5 µM) |
| O=[N+]([O-])c1cn(CCN(CCBr)Cc2cccc(Cl)c2)cn1 | 512 (≈ 1320 µM) | 128 (≈ 330 µM) | 64 (≈ 165 µM) | 64 (≈ 165 µM) | 128 (≈ 330 µM) | 128 (≈ 330 µM) | 64 (≈ 165 µM) | 256 (≈ 660 µM) | 128 (≈ 330 µM) | 64 (≈ 165 µM) |
| O=[N+]([O-])c1cn(CCN(CCBr)Cc2ccc(Cl)cc2)cn1 | 128 (≈ 330 µM) | 128 (≈ 330 µM) | 256 (≈ 660 µM) | 64 (≈ 165 µM) | 128 (≈ 330 µM) | 128 (≈ 330 µM) | 128 (≈ 330 µM) | 128 (≈ 330 µM) | 64 (≈ 165 µM) | 64 (≈ 165 µM) |
| O=[N+]([O-])c1cncn1CCN(CCBr)Cc1ccc(F)cc1F | 16 (≈ 41.1 µM) | 32 (≈ 82.2 µM) | 8 (≈ 20.6 µM) | 32 (≈ 82.2 µM) | 32 (≈ 82.2 µM) | 4 (≈ 10.3 µM) | 16 (≈ 41.1 µM) | 8 (≈ 20.6 µM) | 16 (≈ 41.1 µM) | 64 (≈ 164 µM) |
| NC1CCN(c2c(F)cc3c(=O)c(C(=O)O)cn(C4CC4)c3c2Cl)C1 (stereo unspecified) [CLINAFLOXACIN] | – | – | 16 (≈ 43.7 µM) | – | – | – | – | – | – | – |
| OC(Cn1cncn1)(Cn1cncn1)c1ccc(F)cc1F [FLUCONAZOLE] | – | – | – | – | – | 4 (≈ 13.1 µM) | – | – | 1 (≈ 3.27 µM) | – |
| CCn1cc(C(=O)O)c(=O)c2cc(F)c(N3CCNCC3)cc21 [NORFLOXACIN] | 8 (≈ 25.1 µM) | 16 (≈ 50.1 µM) | 16 (≈ 50.1 µM) | 0.5 (≈ 1.57 µM) | 8 (≈ 25.1 µM) | – | 2 (≈ 6.26 µM) | 4 (≈ 12.5 µM) | – | 1 (≈ 3.13 µM) |
